Reference: ChEMBL document CHEMBL3425488, “Novel histone deacetylase inhibitors induce growth arrest, apoptosis, and differentiation in sarcoma cancer stem cells” (J Med Chem, 2015)
Calls of active or inactive are those of the source. No cut-off for these calls is given here.

Assays:
[1] = test system: SK-ES1; experiment: Antiproliferative activity against human SK-ES-1 cells after 24 to 72 hrs by […] dye exclusion assay; assay type: functional, cell-based
Summary of the method: (§1)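 Sarcosphere-derived CSCs, dissociated to single cells, plated at 50000/well in complete IMDM for adhesion. After 24 h, exposed to 0.5, 1 and 2 μM. Viable cells counted by dye exclusion at 24, 48 and 72 h. Growth inhibition is expressed relative to DMSO-treated controls. Three experiments in duplicate.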

[2] = test system: SK-ES1; experiment: Induction of apoptosis in human SK-ES-1 cells at 1 to 2 uM after 48 hrs by Hoechst 33258 staining-based fluorescence microscopic analysis; assay type: functional, cell-based
Summary of the method: (§2)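 Dissociated sarcospheres seeded on glass coverslips in complete IMDM and exposed to 0.5, 1 and 2 μM for 48 h; untreated cells as negative control. Fixed in methanol/acetic acid (3:1), then stained with 2.25 μg/mL Hoechst 33258 for 10 min at rt in the dark. Apoptotic-body nuclei counted over at least five fields (20× objective) and reported as percentage of cells.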

[3] = test system: HOS; experiment: Antiproliferative activity against HOS cells after 24 to 72 hrs by […] dye exclusion assay; assay type: functional, cell-based; conditions: Homo sapiens; summary of the method: as §1
[4] = molecular target: T1, Protein deacetylase HDAC6 (Homo sapiens) (UniProt Q9UBN7); experiment: Inhibition of HDAC6 in human MG63 cells assessed as upregulation of acetyl-tubulin level at 0.5 to 2 uM after 24 hrs by Western blot analysis relative to control; assay type: cell-based; conditions: MG-63
T1 sequence (whole entry): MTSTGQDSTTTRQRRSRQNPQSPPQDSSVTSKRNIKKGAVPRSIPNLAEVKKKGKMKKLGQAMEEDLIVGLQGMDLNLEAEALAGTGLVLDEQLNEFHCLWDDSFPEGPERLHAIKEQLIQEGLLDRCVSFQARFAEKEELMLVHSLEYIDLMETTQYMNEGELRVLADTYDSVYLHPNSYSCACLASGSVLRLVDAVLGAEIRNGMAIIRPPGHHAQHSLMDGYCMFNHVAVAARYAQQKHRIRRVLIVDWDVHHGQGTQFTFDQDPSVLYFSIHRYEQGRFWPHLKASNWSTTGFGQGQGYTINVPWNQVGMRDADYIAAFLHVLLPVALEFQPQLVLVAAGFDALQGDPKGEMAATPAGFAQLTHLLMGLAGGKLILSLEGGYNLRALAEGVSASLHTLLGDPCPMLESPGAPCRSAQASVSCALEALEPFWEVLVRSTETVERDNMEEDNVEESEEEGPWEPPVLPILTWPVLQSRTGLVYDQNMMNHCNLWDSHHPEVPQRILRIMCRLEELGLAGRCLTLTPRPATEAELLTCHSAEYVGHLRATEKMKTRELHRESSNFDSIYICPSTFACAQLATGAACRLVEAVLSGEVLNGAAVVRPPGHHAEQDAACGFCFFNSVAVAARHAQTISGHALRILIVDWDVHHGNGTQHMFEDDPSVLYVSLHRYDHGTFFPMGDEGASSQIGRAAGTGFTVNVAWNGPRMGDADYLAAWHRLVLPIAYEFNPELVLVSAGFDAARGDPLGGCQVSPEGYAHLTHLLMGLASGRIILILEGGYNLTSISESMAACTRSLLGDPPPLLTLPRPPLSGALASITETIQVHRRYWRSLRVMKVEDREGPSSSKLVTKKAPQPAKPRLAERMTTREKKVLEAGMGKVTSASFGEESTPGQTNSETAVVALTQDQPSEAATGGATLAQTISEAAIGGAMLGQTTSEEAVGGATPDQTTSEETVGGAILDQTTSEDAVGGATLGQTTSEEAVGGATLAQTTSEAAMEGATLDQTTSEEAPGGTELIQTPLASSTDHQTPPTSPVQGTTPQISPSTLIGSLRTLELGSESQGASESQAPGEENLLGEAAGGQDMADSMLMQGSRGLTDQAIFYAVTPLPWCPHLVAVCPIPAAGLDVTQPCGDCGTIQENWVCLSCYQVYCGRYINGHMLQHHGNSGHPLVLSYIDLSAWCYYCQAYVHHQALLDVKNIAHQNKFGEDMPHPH
Summary of the method: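 MG-63 sarcosphere-derived CSCs treated 24 h with 0.5 and 2 μM. Acetyl-tubulin measured by Western blot with densitometry normalized to TBP and expressed as index versus negative control.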

[5] = test system: RD; experiment: Induction of apoptosis in human RD cells at 1 to 2 uM after 48 hrs by Hoechst 33258 staining-based fluorescence microscopic analysis; assay type: functional, cell-based; summary of the method: as §2
[6] = molecular target: Histone deacetylase 4 (Homo sapiens, UniProt P56524); experiment: Inhibition of recombinant HDAC4 (unknown origin) by homogeneous fluorescence release assay
Summary of the method: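 Isoform enzyme assay run in 10-dose IC50 mode. Compounds were serially diluted 3-fold starting from 50 μM solutions.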

[7] = test system: MG-63; experiment: Induction of apoptosis in human MG63 cells at 0.5 to 2 uM after 48 hrs by Alexa Fluor 488 Annexin V/propidium iodide staining-based flow cytometric analysis; assay type: functional, cell-based
[8] = test system: A673; experiment: Cytotoxicity against human A673 cells assessed as cell viability after 72 hrs by MTT assay; assay type: functional, cell-based
Summary of the method: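 Sarcosphere-derived CSC cultures exposed 72 h to concentrations from 100 μM down to 0.1 μM. Viability compared with DMSO-only treated cells. IC50 calculated by linear regression.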

[9] = test system: A673; experiment: Induction of apoptosis in human A673 cells at 1 to 2 uM after 48 hrs by Hoechst 33258 staining-based fluorescence microscopic analysis; assay type: functional, cell-based; summary of the method: as §2
[10] = test system: HOS; experiment: Induction of apoptosis in HOS cells at 1 to 2 uM after 48 hrs by Hoechst 33258 staining-based fluorescence microscopic analysis; assay type: functional, cell-based; conditions: Homo sapiens; summary of the method: as §2
[11] = test system: RD; experiment: Antiproliferative activity against human RD cells after 24 to 72 hrs by […] dye exclusion assay; assay type: functional, cell-based; summary of the method: as §1
[12] = test system: MG-63; experiment: Antiproliferative activity against human MG63 cells after 24 to 72 hrs by […] dye exclusion assay; assay type: functional, cell-based; summary of the method: as §1

Sequence of Histone deacetylase 4 (P56524 whole entry, canonical isoform): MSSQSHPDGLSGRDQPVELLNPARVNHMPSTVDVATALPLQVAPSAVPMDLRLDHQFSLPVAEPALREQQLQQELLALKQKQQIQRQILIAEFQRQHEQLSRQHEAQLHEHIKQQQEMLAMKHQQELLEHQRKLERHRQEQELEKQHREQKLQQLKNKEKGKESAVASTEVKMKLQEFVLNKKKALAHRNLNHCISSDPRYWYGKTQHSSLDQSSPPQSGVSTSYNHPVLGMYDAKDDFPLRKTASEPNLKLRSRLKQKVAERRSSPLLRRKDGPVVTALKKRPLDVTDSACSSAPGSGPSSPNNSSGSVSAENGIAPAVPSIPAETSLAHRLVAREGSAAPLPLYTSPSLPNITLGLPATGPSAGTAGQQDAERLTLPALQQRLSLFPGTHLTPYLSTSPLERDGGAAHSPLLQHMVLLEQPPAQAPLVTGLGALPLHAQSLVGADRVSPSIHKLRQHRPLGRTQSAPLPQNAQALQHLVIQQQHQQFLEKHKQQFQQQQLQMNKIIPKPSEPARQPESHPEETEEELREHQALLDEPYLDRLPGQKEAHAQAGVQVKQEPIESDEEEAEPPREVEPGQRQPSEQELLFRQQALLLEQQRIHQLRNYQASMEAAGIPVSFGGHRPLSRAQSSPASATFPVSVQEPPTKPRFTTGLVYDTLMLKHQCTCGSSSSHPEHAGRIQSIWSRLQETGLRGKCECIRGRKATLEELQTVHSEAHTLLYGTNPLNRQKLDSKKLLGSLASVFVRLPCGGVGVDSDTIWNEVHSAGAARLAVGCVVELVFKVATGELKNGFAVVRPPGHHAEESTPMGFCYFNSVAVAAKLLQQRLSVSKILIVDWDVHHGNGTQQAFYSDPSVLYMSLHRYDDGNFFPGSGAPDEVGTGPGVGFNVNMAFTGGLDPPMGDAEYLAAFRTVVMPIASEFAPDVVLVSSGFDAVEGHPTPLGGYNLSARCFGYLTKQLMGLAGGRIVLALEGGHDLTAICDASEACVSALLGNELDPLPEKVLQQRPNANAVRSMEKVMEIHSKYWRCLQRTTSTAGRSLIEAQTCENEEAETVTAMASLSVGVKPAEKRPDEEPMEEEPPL

## O=C(CCCCSc1nc(-c2ccc(-c3ccccc3)cc2)cc(=O)[nH]1)NO
[1]
  Activity: Dose-dependent effect
[2]
  Activity: Active
[3]
  Activity: Dose-dependent effect
[4]
  inhibition: Active
[5]
  Activity: Active
[6]
  IC50: > 50 µM
[7]
  Activity: Active
[8]
  Activity: Dose-dependent effect
[9]
  Activity: Active
[10]
  Activity: Active
[11]
  Activity: Dose-dependent effect
[12]
  Activity: Dose-dependent effect

## O=C(/C=C/c1ccc(NC(=O)C(Cc2ccccc2)c2ccccc2)cn1)NO (centres undefined)
[1]
  Activity: Dose-dependent effect
[2]
  Activity: Active
[3]
  Activity: Dose-dependent effect
[4]
  inhibition: Active
[5]
  Activity: Active
[6]
  IC50: 11.7 µM
[7]
  Activity: Active
[8]
  Activity: Dose-dependent effect
[9]
  Activity: Active
[10]
  Activity: Active
[11]
  Activity: Dose-dependent effect
[12]
  Activity: Dose-dependent effect
